APP 5'UTR act = activates APP 5'UTR luciferase reporter; SH-SY5Y APP 5'UTR luciferase reporter, luminescence; zero percent = DMSO vehicle wells; activation, % at 2 µM; 1% of 190,000 active; AID 1276;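 active means activation above a set limit, based on mean plus 3 SD of controls, cut at about 140% in these data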
FLuc stim CS = firefly luciferase counter-screen for stimulation assays; P08659; ATPlite luciferase biochemical, luminescence, 10 min; 0 = ATP-free wells, 1 = DMSO control; activation factor at 10 µM; 200,000 tested, under 10 active; AID 1027;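 active means luciferase activation factor, scaled between plate controls, of at least 2 with compound at 10 µM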
Target sequence (P08659 whole entry, looked up): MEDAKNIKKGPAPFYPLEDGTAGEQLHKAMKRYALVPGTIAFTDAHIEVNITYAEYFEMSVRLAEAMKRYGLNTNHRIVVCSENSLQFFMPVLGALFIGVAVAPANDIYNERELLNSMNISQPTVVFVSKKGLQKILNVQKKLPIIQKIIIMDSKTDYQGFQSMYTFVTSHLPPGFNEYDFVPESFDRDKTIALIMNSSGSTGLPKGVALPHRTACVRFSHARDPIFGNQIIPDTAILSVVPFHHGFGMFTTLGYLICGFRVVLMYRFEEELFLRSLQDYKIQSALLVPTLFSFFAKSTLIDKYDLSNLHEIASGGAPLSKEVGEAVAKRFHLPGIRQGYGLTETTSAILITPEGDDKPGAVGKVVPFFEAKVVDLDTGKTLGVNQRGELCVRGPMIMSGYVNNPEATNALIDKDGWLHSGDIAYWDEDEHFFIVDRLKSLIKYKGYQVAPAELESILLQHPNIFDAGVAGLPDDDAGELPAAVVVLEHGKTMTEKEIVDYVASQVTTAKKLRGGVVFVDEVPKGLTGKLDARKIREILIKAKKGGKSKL
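Material: luciferase plus luciferin reagent, cell-free. Medium: PBS buffer for ATP. Also added: ATP substrate, dispensed from a 10.24 µM working solution in PBS. Doses: test compounds dosed from 2 mM stocks in 100% DMSO. Incubation: 10 min post-reagent at room temperature. Technique: light output (luminescence). Read-out basis: luminescence gain marking luciferase activators.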
NF-kB expr up = NF-kB expression increase, human neuronal cells | AID 1239 | fold change at 12.5 µM | 1.6% of 190,000 active | NF-kB reporter expression; stronger effect = higher value; in the data active means fold change above about 3.3
STAT1 activator = increases IFN-gamma driven STAT1 reporter signal; NIH 3T3 STAT1-luciferase reporter, luminescence; 100% = IFN-gamma alone, no compound; activation (% of control), % at 5.5 µM; 2.6% of 200,000 active; AID 932;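 active means activation above the screen-wide mean activation plus 3 SD, cut at about 130% in these data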;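 further: raw ratio to IFN-gamma control signal so 100% means no change and 0% no light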
APP 5UTR inh = APP translation inhibition | SH-SY5Y APP 5'UTR-luciferase reporter, luminescence | inhibition, % at 2 µM | 0.82% of 190,000 active;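 active means inhibition above a set limit, derived from the sample mean plus 3 SD, cut at about 45% in these data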
FLuc inhib CS = Photinus pyralis luciferase inhibition counter-screen; inhibition, % at 10 µM; 1.5% of 200,000 active; ATPLite firefly luciferase biochemical luminescence, 10 min;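 active means inhibition above about 50% when tested at 10 µM, limit read from the data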
* marks the source's active call; other numbers are inactive results; . = no result given. In the library only some 4.8% were active in any assay of this set; here they are far more common.

SMILES	APP 5'UTR act	FLuc stim CS	NF-kB expr up	STAT1 activator	APP 5UTR inh	FLuc inhib CS
O=C(Nc1ccc(Cl)cn1)Nc1ccc(Cl)cn1	-3.1	1	1.38	105.0	3.1	-3.0
N#C/C(=N\Nc1cccc(F)c1)C(=N)N1CCCCCC1	149.9*	0.4	5.25*	144.7*	-149.9	62.3*
COC(=O)c1cc(CSc2nc3ccccc3[nH]2)oc1C	.	0.5	1.67	107.9	.	53.1*
O=C(Cc1cccs1)N/N=C/C(Cl)=C/c1ccccc1	64.7	1	1.08	147.0*	-64.7	-2.7
O=C(CCc1nnc(-c2ccc(-c3ccccc3)cc2)o1)N1CCCCC1	-13.8	1	.	115.3	13.8	4.4
O=C(Oc1ccccc1)c1ccc(NC(=O)c2ccco2)cc1	2.1	0.9	1.42	136.2*	-2.1	10.6
Cc1nc(Oc2ccc(S(=O)(=O)N3CCOCC3)cc2Cl)c2c3c(sc2n1)CCCC3	5.6	1.1	1.23	106.7	-5.6	-5.0
COc1ccc(/C=N/NC(=O)c2c(C)nnn2-c2nonc2N)cc1OC	4.1	1.1	0.84	102.2	-4.1	-7.5
CCOC(=O)CN=C/C(C(=O)Nc1nccs1)=C(/C)O	7.4	1	0.97	89.2	-7.4	-0.1
Cc1cc(N2C(=O)C(O)=C(C(=O)c3ccc(C)o3)C2c2cccs2)no1 (stereo not given)	-6.9	1	1.11	94.1	6.9	-2.9
CCc1c(C)nc(Nc2nc(C)c3ccc(OC)cc3n2)[nH]c1=O	-2.8	1	0.52	118.7	2.8	0.7
C=CCNC(=S)N1CCC(C(=O)c2ccc(OC)cc2)CC1	-13.7	1.1	0.86	92.4	13.7	-6.8
O=C(C1CCN(C2CCN(C/C=C/c3ccccc3)CC2)CC1)N1CCOCC1	13.8	1.1	0.94	96.0	-13.8	-5.7
Cc1nc2ccc(NC(=O)c3sccc3C)cc2s1	162.8*	0.7	4.71*	143.3*	-162.8	34.0
O=C(N/N=C/c1ccc[nH]1)c1ccc2c(c1)OCO2	17.2	0.3	1.01	105.2	-17.2	73.4*
O=C(Nc1ccncc1)c1cccs1	-8.8	1	0.99	95.2	8.8	-1.2
O=C(Nc1nccs1)C1Cc2ccccc2CN1S(=O)(=O)c1ccc(F)cc1 (stereo not given)	155.2*	0.9	1.57	122.8	-155.2	6.2
O=C(Nc1ccc2c(c1)OCO2)Nc1ccc(Br)cn1	18.2	0.9	2.07	149.1*	-18.2	11.1
COc1ccccc1/C=C/C(=O)OCC(=O)Nc1c(F)cccc1F	1.3	0.4	1.05	96.5	-1.3	63.9*
O=c1ccc2ccc(Oc3ccc([N+](=O)[O-])cc3[N+](=O)[O-])cc2o1	27.1	1.1	2.15	96.3	-27.1	-8.5
Cc1ccc(C)c(NC(=S)NCc2ccc3c(c2)OCO3)c1	-2.7	1	1.08	98.5	2.7	1.1
O=C(CSc1ncccn1)NCc1cccc(Cl)c1	18.6	1	1.56	109.9	-18.6	2.0
CC1=NC(=O)C(N=Nc2ccccc2C(=O)O)N1c1ccccc1 (stereo not given)	9.7	0.9	0.86	38.5	-9.7	10.3
O=C(NCCN1C(=O)S/C(=C\c2ccc(OC(F)F)cc2)C1=O)c1cnccn1	-76.5	1	0.79	97.5	76.5*	-4.4
CC(C)Oc1ccc(-c2cc(C(=O)NCCN3CCOCC3)c3ccccc3n2)cc1	22.1	0.3	1.19	123.7	-22.1	65.0*
SMILES	APP 5'UTR act	FLuc stim CS	NF-kB expr up	STAT1 activator	APP 5UTR inh	FLuc inhib CS
O=Cc1c(Sc2ccccc2)nc2ccccn2c1=O	-5.5	1.1	4.21*	95.0	5.5	-8.1
CCCCCOc1ccc(Br)cc1/C(C)=N/NC1=NCCN1	-94.5	1.1	2.23	94.3	94.5*	-10.3
O=c1c2ccccc2nnn1CSc1nc2ccccc2c(=O)n1CCCO	4.2	1	1.02	86.2	-4.2	-2.7
O=C(COC(=O)CNC(=O)c1ccc(-c2ccccc2)cc1)NCc1ccco1	-3.1	0.9	1.3	104.6	3.1	7.7
CSc1nc2sc(-c3ccccc3)cc2c(=O)n1N	2.0	0.7	1.99	138.1*	-2.0	34.3
CCN(CC)S(=O)(=O)c1cccc(NC(=O)COC(=O)C2CC3C=CC2C3)c1 (stereo not given)	6.4	1.1	1.01	97.0	-6.4	-6.6
Fc1ccccc1CSc1nc2ccccc2[nH]1	198.0*	0.5	10.1*	135.7*	-198.1	50.9*
COc1ccc2c(c1)Cc1sc(NC(=O)c3cccs3)nc1-2	115.0	0.9	1.55	149.3*	-115.0	9.5
Cc1ccc(C)c(Nc2nc(N)c3ccccc3n2)c1	183.8*	0.3	1.11	123.6	-183.8	65.9*
O=C(O)COc1ccccc1/C=N/NC(=O)c1cc(-c2ccc(F)cc2)nc2ccccc12	24.4	0.4	0.93	98.6	-24.4	58.6*
Cc1cccc(N/N=C2/COC(C)(C)CC2=O)c1	70.9	0.7	1.23	135.6*	-70.9	29.2
CCOc1cccc2cc(C(=O)Nc3nccs3)c(=O)oc12	-8.1	0.5	1.94	100.9	8.1	47.2
COc1ccc(CNc2nc(NCc3ccc(OC)c(OC)c3)n(C(=O)c3cccs3)n2)cc1OC	12.7	1	1.03	102.4	-12.7	1.1
CC(=O)c1ccc(NC(=O)c2cccs2)cc1	74.4	0.7	2.47	127.2	-74.4	29.5
Cc1nc(NC(=O)c2ccc(Br)o2)sc1C	121.3	0.6	4.7*	130.3*	-121.3	40.2
Cc1sc2nc(SCC(=O)c3cc(C)n(CC4CCCO4)c3C)n(C(C)C)c(=O)c2c1C (stereo not given)	6.2	1.1	0.33	93.2	-6.2	-7.6
O=C(Nc1nccs1)c1ccc(Br)o1	41.1	0.9	1.37	106.1	-41.1	7.8
CCS(=O)(=O)n1nc(-c2ccccc2)cc1N	10.6	1	1.14	106.4	-10.6	-0.5
O=c1c2c(-c3ccccc3)csc2nc2n1CCC2	-9.1	1	1.06	99.7	9.1	-3.5
CCc1ccc2nc3sc(C(=O)O)cc3cc2c1	12.8	0.3	1.82	117.7	-12.8	67.7*
O=C(CCCOc1ccc(Cl)cc1Cl)N1CCN(c2ccccn2)CC1	-8.2	1.1	0.91	101.5	8.2	-6.3
CCc1n[nH]c(=S)n1/N=C/c1cc(OC)cc([N+](=O)[O-])c1O	14.5	0.9	1.05	107.1	-14.5	11.5
Cc1ccccc1OCCNC(=O)c1ccc2ccccc2n1	146.3*	1	1.4	140.9*	-146.3	3.8
CCCC/C(O)=C1\C(=O)CC(C)(C)CC1=Nc1ccccc1OC	7.9	1.1	0.89	97.5	-7.9	-9.4

Bioassay records (PubChem)
